Activity calls are given as the source filed them. The calls are words filed in the database; no cut-off is given here. Some results are limits rather than exact numbers.

For assay [1], the species on record is Homo sapiens. Nature of the assay: Selectivity ratio of Ke for human delta opioid receptor to Ke for human kappa opioid receptor.
The species named for assay [2] is Homo sapiens. Nature of the assay: Selectivity ratio of Ke for human mu opioid receptor to Ke for human kappa opioid receptor.
The target in assay [3] is Kappa-type opioid receptor (Homo sapiens) (UniProt P41145). As to the kind of experiment: Antagonist activity at human kappa opioid receptor expressed in CHO cells assessed as inhibition of U69,593-stimulated [35S]GTPgammaS binding at 10 nM relative to control. It counts as functional, cell-based.
For assay [4] the target is unchanged. Nature of the assay: Antagonist activity at human kappa opioid receptor expressed in CHO cells assessed as inhibition of U69,593-stimulated [35S]GTPgammaS binding. Type of assay: functional, cell-based. The essentials: (§1)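 Agonist concentration-response curves (eight concentrations, duplicate) were run with or without a single test-compound concentration. Ke = [L]/(DR−1), where [L] is the test-compound concentration and DR is the ratio of agonist EC50 with versus without compound. At least two test-compound concentrations were used, chosen to shift agonist EC50 rightward at least four-fold while keeping a clear upper asymptote.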

Assay [5] shares this target. As to the kind of experiment: Intrinsic activity at human kappa opioid receptor expressed in CHO cells at 10 uM by [35S]GTPgammaS binding assay. It counts as functional, cell-based.
The target of assay [6] is Delta-type opioid receptor (Homo sapiens) (UniProt P41143). As to the kind of experiment: Intrinsic activity at human delta opioid receptor expressed in CHO cells at 10 uM by [35S]GTPgammaS binding assay. It counts as functional, cell-based.
Assay [7] has the same target. As to the kind of experiment: Antagonist activity at human delta opioid receptor expressed in CHO cells assessed as inhibition of DPDPE-stimulated [35S]GTPgammaS binding. It counts as functional, cell-based. The essentials: as §1
Assay [8] addresses Mu-type opioid receptor (Homo sapiens) (UniProt P35372). As to conditions: CHO.

Kappa-type opioid receptor (Homo sapiens), sequence (P41145 whole entry): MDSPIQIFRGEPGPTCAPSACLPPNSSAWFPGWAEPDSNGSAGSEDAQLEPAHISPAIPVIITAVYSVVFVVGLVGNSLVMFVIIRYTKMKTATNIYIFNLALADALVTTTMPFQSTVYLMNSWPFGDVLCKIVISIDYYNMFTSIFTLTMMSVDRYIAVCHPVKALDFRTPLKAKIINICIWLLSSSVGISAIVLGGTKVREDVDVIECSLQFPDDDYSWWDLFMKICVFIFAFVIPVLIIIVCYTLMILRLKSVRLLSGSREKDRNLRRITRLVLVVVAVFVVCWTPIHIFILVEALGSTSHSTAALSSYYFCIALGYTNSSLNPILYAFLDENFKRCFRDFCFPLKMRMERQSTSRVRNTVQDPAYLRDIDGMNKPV
Mu-type opioid receptor (Homo sapiens), sequence (P35372 whole entry): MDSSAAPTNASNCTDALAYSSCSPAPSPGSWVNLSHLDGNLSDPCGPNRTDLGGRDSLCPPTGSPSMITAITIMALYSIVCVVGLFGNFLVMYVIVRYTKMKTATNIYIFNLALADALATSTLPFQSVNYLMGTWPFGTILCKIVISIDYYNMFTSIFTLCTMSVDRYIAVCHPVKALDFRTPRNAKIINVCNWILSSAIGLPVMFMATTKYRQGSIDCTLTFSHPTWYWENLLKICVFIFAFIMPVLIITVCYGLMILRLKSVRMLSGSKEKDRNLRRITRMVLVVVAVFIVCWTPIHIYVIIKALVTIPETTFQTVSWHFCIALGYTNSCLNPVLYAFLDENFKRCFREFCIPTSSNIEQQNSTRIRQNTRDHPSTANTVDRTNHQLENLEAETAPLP
Delta-type opioid receptor (Homo sapiens), sequence (P41143 whole entry): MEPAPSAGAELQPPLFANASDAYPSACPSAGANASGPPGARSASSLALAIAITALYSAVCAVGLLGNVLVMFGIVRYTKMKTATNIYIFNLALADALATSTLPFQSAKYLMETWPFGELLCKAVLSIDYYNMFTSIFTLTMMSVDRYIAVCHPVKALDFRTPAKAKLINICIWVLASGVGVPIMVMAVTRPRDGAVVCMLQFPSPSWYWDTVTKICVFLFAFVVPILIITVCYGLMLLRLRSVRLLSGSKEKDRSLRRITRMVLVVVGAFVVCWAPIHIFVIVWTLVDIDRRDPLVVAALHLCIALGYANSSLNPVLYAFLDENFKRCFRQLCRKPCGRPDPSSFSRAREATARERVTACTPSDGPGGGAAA

`CC(C)[C@@H](CN1CCN(c2cccc(O)c2)[C@@H](C)C1)NC(=O)c1ccc(-c2ccccc2)cc1`: the Ratio Ke in assay [1] was found to be 137; in assay [2], 4.7. Further, the inhibition in assay [3] is over 60%. Also, the Ke in assay [4] is 1.87 nM. Also, the result in assay [5] and in assay [6] was inactive.

Regarding `CC(C)[C@@H](CN1CCN(c2cccc(O)c2)[C@@H](C)C1)NC(=O)c1ccc(Oc2ccccc2)cn1`, the Ratio Ke in assay [1] came out at 723; in assay [2], 36. For the same compound, the Ke was 2.8 nM in assay [4], 2020 nM in assay [7] and 101 nM in assay [8]. The outcome in assay [5] and in assay [6] was inactive.

For `Cc1cc(C)cc(Oc2ccc(C(=O)N[C@H](CN3CCN(c4cccc(O)c4)[C@@H](C)C3)C(C)C)cc2)c1`, the Ratio Ke in assay [1] is 80; in assay [2], 26. The Ke was found to be 0.98 nM in assay [4], 78 nM in assay [7] and 25 nM in assay [8]. Further, the result in assay [5] and in assay [6] was inactive.

Turning to `Cc1cccc(Oc2ccc(C(=O)N[C@H](CN3CCN(c4cccc(O)c4)[C@@H](C)C3)C(C)C)cc2)c1`, the Ratio Ke in assay [1] amounted to 771; in assay [2], 77. In addition, the Ke in assay [4] stood at 0.17 nM; in assay [7] it was 131 nM; in assay [8] it was 13 nM. Besides, the outcome in assay [5] and in assay [6] was inactive.

Take `Cc1ccc(Oc2ccc(C(=O)N[C@H](CN3CCN(c4cccc(O)c4)[C@@H](C)C3)C(C)C)cc2)cc1`: the Ratio Ke amounted to 272 in assay [1] and 29 in assay [2]. Moreover, the results for the Ke in assay [4], in assay [7] and in assay [8] were 0.69 nM, 188 nM and 20 nM, respectively. Besides, the result in assay [5] and in assay [6] was inactive.

As to `CC(C)[C@@H](CN1CCN(c2cccc(O)c2)[C@@H](C)C1)NC(=O)c1ccc(Oc2ccc(O)cc2)cc1`, the Ratio Ke came out at 197 in assay [1] and 8 in assay [2]. Further, the figures for the Ke in assay [4], in assay [7] and in assay [8] were 8.6 nM, 1700 nM and 71 nM, respectively. The outcome in assay [5] and in assay [6] was inactive.

Consider `COc1cc(Oc2cccc(C)c2)ccc1C(=O)N[C@H](CN1CCN(c2cccc(O)c2)[C@@H](C)C1)C(C)C`, for which the Ratio Ke was 48 in assay [1] and 38 in assay [2]. For the same compound, the Ke in assay [4] was determined as 1.3 nM; in assay [7] it was 63 nM; in assay [8], 49 nM. Further, the result in assay [5] and in assay [6] was inactive.

Take `COc1cc(C(=O)N[C@H](CN2CCN(c3cccc(O)c3)[C@@H](C)C2)C(C)C)ccc1Oc1cccc(C)c1`: the Ratio Ke was 372 in assay [1] and 140 in assay [2]. For the same compound, the results for the Ke in assay [4], in assay [7] and in assay [8] were 0.25 nM, 93 nM and 35.1 nM, respectively. For the same compound, the outcome in assay [5] and in assay [6] was inactive.

With `CCCCc1ccc(C(=O)N[C@H](CN2CCN(c3cccc(O)c3)[C@@H](C)C2)C(C)C)cc1`, the Ratio Ke in assay [1] worked out at 83; in assay [2], 7.5. The inhibition in assay [3] is over 60%. In addition, the Ke in assay [4] turned out to be 2.8 nM. In addition, the result in assay [5] and in assay [6] was inactive.

On to `CC(C)[C@@H](CN1CCN(c2cccc(O)c2)[C@@H](C)C1)NC(=O)c1ccc(Oc2ccccc2)cc1`, for which the Ratio Ke in assay [1] amounted to 671; in assay [2], 60. Besides, the inhibition in assay [3] is over 60%. Further, the Ke in assay [4] worked out at 0.85 nM; in assay [7], 570 nM; in assay [8], 51 nM. The outcome in assay [5] and in assay [6] was inactive.

The values above are taken from ChEMBL document CHEMBL2380235, “Discovery of N-{4-[(3-hydroxyphenyl)-3-methylpiperazin-1-yl]methyl-2-methylpropyl}-4-phenoxybenzamide analogues as selective kappa opioid receptor antagonists” (J Med Chem, 2013).
